Screening results from PubChem.
The list is not random: actives were taken first. Their share in the collection is about 1.5%.
Hep lipid drop: modulators of hepatic lipid droplet formation; inhibition, % at 6.5 µM; 0.4% of 240,000 active; AML12 mouse hepatocytes, oleate lipid droplets, BODIPY imaging; AID 1656;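 active means lipid droplet intensity inhibited by at least 50%, with more than 500 cells counted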
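Material: mouse AML12 hepatocyte cell line, fixed after treatment; Timing: compound with oleate, overnight; Technique: high-content imaging of BODIPY-stained droplets and DAPI nuclei; Probe or stimulus: oleate, 100 µM final; Dosing: compound at 6.5 µM only.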
Platelet DG rel: modulates dense granule release in human platelets. human platelet-rich plasma, SFLLRN dense granule ATP release, luminescence. inhibition, %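 (compounds screened at 7.5 µM in platelet-rich plasma)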. 0.22% of 300,000 active. AID 1663;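 active means mean replicate score, as percent of positive control, at or above 50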
STAT1 inh: inhibitors of IFN-gamma induced STAT1 signaling; inhibition, % at 5.5 µM; 0.35% of 200,000 active; NIH 3T3 STAT1-luciferase reporter, luminescence; AID 920;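 active means inhibition above a set limit, the mean inhibition across all tested compounds plus 3 SD, cut at about 34% in these data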
STAT3 inh: inhibitors of IL-6 induced STAT3 signaling; AID 862; inhibition, % at 5.5 µM; 0.89% of 190,000 active; U3A cells, IL-6 STAT3-luciferase reporter, luminescence; host cell line lacks STAT1;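 active means inhibition above the mean inhibition across all screened compounds plus 3 SD, cut at about 44% in these data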
PPC-1+TRAIL kill: kills PPC-1 cancer cells in the presence of TRAIL; PPC-1 cells + TRAIL, ATPLite viability luminescence; cell killing (% activity), % at 4 µM or 5 µM; 0.41% of 220,000 active; AID 1443;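 active means cell killing above 50% in the first pass at 4 µM, then a duplicate retest at 5 µM averaging 50% or more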
H9c2 TAG inh: reduces triacylglycerol accumulation in H9c2 cells; Nile Red lipid (TAG) fluorescence; cells loaded with 200 µM oleic acid; inhibition, % at 12.5 µM; 0.66% of 230,000 active;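 active means pattern-corrected inhibition of lipid staining of at least 50% with the nuclear-stain viability signal not falling by more than 50%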
Of the large screens only hits and unclear results are named; the others gave an inactive call.

COc1cc(/C=N/NS(=O)(=O)c2ccc(C)cc2)ccc1OCc1cccc(C(=O)O)c1	STAT1 inh 72, STAT3 inh 47
CN(C(=O)Cn1nnc(-c2cccc(C(F)(F)F)c2)n1)C1CCCCC1	Platelet DG rel 70 (no result: Hep lipid drop)
COc1ccc(OC)c(CN2CCN(C(=O)c3ccc(C)c(S(=O)(=O)Nc4ccccc4OC)c3)CC2)c1	none (no result: Hep lipid drop, Platelet DG rel, STAT1 inh, STAT3 inh, PPC-1+TRAIL kill)
O=C(NCCN1CCN(Cc2ccccc2)CC1)c1ccc(CS(=O)(=O)c2c(Cl)cccc2Cl)o1	none (no result: Hep lipid drop, Platelet DG rel, STAT1 inh, STAT3 inh, PPC-1+TRAIL kill)
COc1ccc(F)cc1-c1cc(NC(C)=O)c2ncc(-c3cccc(C(F)(F)F)c3)n2c1	none (no result: Hep lipid drop, Platelet DG rel, STAT1 inh, STAT3 inh, PPC-1+TRAIL kill)
c1ccc(CNc2nc(-c3ccccn3)nc3ccccc23)cc1	none (no result: STAT1 inh, STAT3 inh, PPC-1+TRAIL kill, H9c2 TAG inh)
COc1ccc2nc3cc(Cl)ccc3c(Nc3ccc(O)c(CN4CCN(C)CC4)c3)c2c1	H9c2 TAG inh 54 (no result: Hep lipid drop, Platelet DG rel, STAT1 inh, STAT3 inh, PPC-1+TRAIL kill)
CCNC(=S)NNC(=O)c1cc(-c2cccc(OCC)c2)nc2ccccc12	none (no result: H9c2 TAG inh)
CC1=CC(C)(C)N2C(=O)C3(NCCc4c3[nH]c3ccccc43)c3cc(C)cc1c32 (stereo unspecified)	H9c2 TAG inh 68 (no result: STAT1 inh, STAT3 inh)
COc1ccc(C2c3c(-c4cc(Cl)c(C)cc4O)n[nH]c3C(=O)N2Cc2cccnc2)cc1OC (stereo unspecified)	Platelet DG rel 72
CCOc1cc(CNCCc2ccc(S(N)(=O)=O)cc2)ccc1OCc1ccc(Cl)cc1	H9c2 TAG inh 67.5 (no result: Hep lipid drop)
O=c1nccc(N/N=C/c2ccccc2O)[nH]1	Platelet DG rel 63 (no result: STAT1 inh, STAT3 inh, PPC-1+TRAIL kill, H9c2 TAG inh)
O=C(N/N=C/c1cc(Cl)cc(Cl)c1O)c1ccncc1	H9c2 TAG inh 65 (no result: STAT1 inh, STAT3 inh)
COCc1ccc(CN2CCC(n3nccc3NC(=O)c3ccc4c(c3)OCO4)CC2)o1	none (no result: Hep lipid drop, Platelet DG rel, STAT1 inh, STAT3 inh, PPC-1+TRAIL kill)
NC(=S)N/N=C\c1c2ccccc2cc2ccccc12	PPC-1+TRAIL kill 61 (no result: Platelet DG rel, H9c2 TAG inh)
CC1=NN(c2nc3ccccc3[nH]2)C(=O)C1Cc1ccccc1 (stereo unspecified)	H9c2 TAG inh 54 (no result: STAT1 inh, STAT3 inh)
CCOc1cc(/C=N/N=C(N)N)ccc1OCc1ccc(Cl)cc1	PPC-1+TRAIL kill 50.2 (no result: H9c2 TAG inh)
Cc1ccccc1NC(=O)c1ccc(CN2CCC(Cc3ccccc3)CC2)cc1	STAT3 inh 50 (no result: Hep lipid drop, H9c2 TAG inh)
COC(=O)c1ccc2nc(Nc3nc4ccc(F)cc4s3)sc2c1	STAT1 inh 63.8, STAT3 inh 92.5 (no result: H9c2 TAG inh)
COc1ccc(N=c2scc(-c3ccc(S(=O)(=O)N4CCOCC4)cc3)n2CCCO)cc1	STAT3 inh 44 (no result: Platelet DG rel, H9c2 TAG inh)
C=CCn1c(-c2ccc(S(=O)(=O)N3CCOCC3)cc2)csc1=Nc1ccccc1	none (no result: Hep lipid drop)
CC(c1nc2ccccc2c(=O)[nH]1)N1CCN(S(=O)(=O)c2ccc(F)c(Cl)c2)CC1 (stereo unspecified)	none (no result: Hep lipid drop, Platelet DG rel, STAT1 inh, STAT3 inh, PPC-1+TRAIL kill)
CCCN(C(=O)c1ccco1)c1nnc(-c2cccc(C)c2)s1	none (no result: H9c2 TAG inh)
Clc1ccc(NN(Cc2ccncc2)c2ccc(Cl)cc2)cc1	none (no result: Hep lipid drop, Platelet DG rel, STAT1 inh, STAT3 inh, PPC-1+TRAIL kill)
CCOC(=O)c1c2c(n(-c3ccc(OC)cc3)c1C)C(=O)C(=O)c1ccccc1-2	H9c2 TAG inh 71.0 (no result: Hep lipid drop, Platelet DG rel, STAT1 inh, STAT3 inh, PPC-1+TRAIL kill)
COc1cc(/C=C(\C#N)C(=O)N2CCOCC2)ccc1OCc1ccccc1	none
Cc1nc2sccn2c(=O)c1S(=O)(=O)NCC(C)c1ccccc1 (stereo unspecified)	Platelet DG rel 57.8 (no result: STAT1 inh, STAT3 inh, PPC-1+TRAIL kill)
C(=C\c1ccco1)/C1=NN(c2ccccc2)C(c2ccco2)C1 (stereo unspecified)	none
O=C(CCl)Nc1cccc(S(=O)(=O)NC2=NCCCCC2)c1	H9c2 TAG inh 57.4 (no result: Hep lipid drop, Platelet DG rel, STAT1 inh, STAT3 inh, PPC-1+TRAIL kill)
COc1ccc(CNCCCn2cnc3c(SC)ncnc32)cc1	none (no result: Hep lipid drop, Platelet DG rel, STAT1 inh, STAT3 inh, PPC-1+TRAIL kill)
CS(=O)(=O)c1cc(C(=O)O)cc(NCc2ccccc2)c1Oc1ccccc1	none (no result: Hep lipid drop, Platelet DG rel, STAT1 inh, STAT3 inh, PPC-1+TRAIL kill)
CCN(CC)C(=O)C1=C(C)N(Cc2ccccc2)C(=O)C(CC(=O)NCc2cccc3ccccc23)C1 (stereo unspecified)	none (no result: Hep lipid drop, Platelet DG rel, STAT1 inh, STAT3 inh, PPC-1+TRAIL kill)
C=C(C(=O)c1ccccc1)C(C)C(=C)C(=O)c1ccccc1	H9c2 TAG inh 55
COc1ccc2nc(N=NC3=C(O)CC(C)(C)CC3=O)sc2c1	none
Cc1ccc(-n2c(N)c(C(=O)Nc3c(C)n(C)n(-c4ccccc4)c3=O)c3nc4ccccc4nc32)cc1C	Hep lipid drop 70 (no result: H9c2 TAG inh)
Cc1cc(C(=O)CSc2nnc3ccccn23)c(C)n1-c1ccccc1	STAT1 inh 67, STAT3 inh 96 (no result: H9c2 TAG inh)
COc1cc(/C=N/N2CCN(C3c4ccccc4-c4ccccc43)CC2)ccc1O	none
COc1cccc(NC(=O)CSc2ncnc3c2cnn3Cc2ccccc2)c1	none (no result: H9c2 TAG inh)
Cc1ccnc(N2C(=O)c3ccccc3C2Nc2cccc(C)c2C)c1 (stereo unspecified)	none
CCCCNC(=S)N(CCCO)Cc1cc2cc3c(cc2[nH]c1=O)OCO3	none (no result: Hep lipid drop, Platelet DG rel, STAT1 inh, STAT3 inh, PPC-1+TRAIL kill)
